Results reported in ChEMBL document CHEMBL3826876, “Toward the Development of Specific G-Quadruplex Binders: Synthesis, Biophysical, and Biological Studies of New Hydrazone Derivatives” (J Med Chem, 2016).
Active and inactive are the calls of the source. No cut-off for these calls is given here.

Key:
[1] = Binding affinity to synthetic telomere 23 parallel G-quadruplex DNA assessed as change in melting temperature at 4 mol equiv in presence of 100 mM KCl buffer by circular dichroism spectroscopic analysis
Procedure, shortened: (§1)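 CD melting, 20-100 °C at 1 °C/min, signal at 264 (parallel), 290 (antiparallel) or 280 nm (duplex). G4 DNA 10 µM or duplex 15 µM, folded by heating at 90 °C 5 min and slow cooling, in 10 mM potassium phosphate (c-kit1, Tel23, Tel26) or lithium phosphate (Tel23-p, ds12) pH 7.0 with 100 mM KCl. Ligand 4 equiv; Tm by curve fit, ΔTm vs DNA alone; duplicate average.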

[2] = Binding affinity to synthetic c-MYC G-quadruplex DNA assessed as change in melting temperature at 4 mol equiv in presence of 20 mM KCl buffer by circular dichroism spectroscopic analysis
[3] = Effect on synthetic telomere 23 G-quadruplex DNA topology at 4 mol equiv by circular dichroism spectroscopic analysis
Procedure, shortened: (§2)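 CD spectra at 20 °C, 230-360 nm, 3 scans averaged, baseline subtracted; 10 µM G4 or 15 µM duplex in potassium- or lithium-phosphate pH 7.0 buffers with 100 mM KCl (c-kit2, c-myc: 5 mM potassium phosphate, 20 mM KCl); ligand 4 molar equiv added to folded DNA from 6 mM DMSO stock.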

[4] = Effect on synthetic c-KIT1 G-quadruplex DNA topology at 4 mol equiv by circular dichroism spectroscopic analysis; procedure, shortened: as §2
[5] = Effect on synthetic c-KIT2 G-quadruplex DNA topology at 4 mol equiv by circular dichroism spectroscopic analysis; procedure, shortened: as §2
[6] = Effect on synthetic c-MYC G-quadruplex DNA topology at 4 mol equiv by circular dichroism spectroscopic analysis; procedure, shortened: as §2
[7] = Effect on synthetic telomere 23 parallel G-quadruplex DNA topology at 4 mol equiv by circular dichroism spectroscopic analysis; procedure, shortened: as §2
[8] = Effect on synthetic telomere 26 G-quadruplex DNA topology at 4 mol equiv by circular dichroism spectroscopic analysis; procedure, shortened: as §2
[9] = Effect on synthetic self-complementary DNA 12-mer duplex topology at 4 mol equiv in presence of K+ ions by circular dichroism spectroscopic analysis; procedure, shortened: as §2
[10] = Binding affinity to synthetic c-KIT1 G-quadruplex DNA assessed as change in melting temperature at 4 mol equiv in presence of 100 mM KCl buffer by circular dichroism spectroscopic analysis; procedure, shortened: as §1
[11] = Binding affinity to synthetic c-KIT2 G-quadruplex DNA assessed as change in melting temperature at 4 mol equiv in presence of 20 mM KCl buffer by circular dichroism spectroscopic analysis
Procedure, shortened: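 CD melting as for other targets (20-100 °C, 1 °C/min, 10 µM folded G4, ligand 4 equiv), but in 5 mM potassium phosphate with 20 mM KCl; c-kit2 read at 264 nm as parallel G4. ΔTm from fitted Tm, duplicate average.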

[12] = Binding affinity to synthetic telomere 23 G-quadruplex DNA assessed as change in melting temperature at 4 mol equiv in presence of 100 mM KCl buffer by circular dichroism spectroscopic analysis; procedure, shortened: as §1
[13] = Binding affinity to synthetic telomere 26 G-quadruplex DNA assessed as change in melting temperature at 4 mol equiv in presence of 100 mM KCl buffer by circular dichroism spectroscopic analysis; procedure, shortened: as §1
Homo sapiens [14] = species on record: Homo sapiens; assay: Binding affinity to human 5'-FAM/3'-TAMRA labeled telomere 21 G-quadruplex DNA assessed as increase in melting temperature by FRET assay
Procedure, shortened: (§3)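 FRET melting screen in 60 mM potassium cacodylate pH 7.4, labelled probe 400 nM annealed at 85 °C for 10 min; ligands at various concentrations up to 20 µM, diluted from 10 mM DMSO stock via 10 mM HCl. Excitation 450-495 nm, emission 515-545 nm, 30-100 °C in 0.5 °C steps with 30 s hold; ΔTm by curve fitting, triplicate.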

Homo sapiens [15] = species on record: Homo sapiens; assay: Binding affinity to human 5'-FAM/3'-TAMRA labeled duplex DNA T-loop assessed as increase in melting temperature by FRET assay; procedure, shortened: as §3
[16] = Binding affinity to synthetic self-complementary DNA 12-mer duplex assessed as change in melting temperature at 4 mol equiv in presence of 100 mM KCl buffer by circular dichroism spectroscopic analysis; procedure, shortened: as §1

Row | SMILES | ΔTm [1] | ΔTm [2] | Activity [3] | Activity [4] | Activity [5] | Activity [6] | Activity [7] | Activity [8] | Activity [9] | ΔTm [10] | ΔTm [11] | ΔTm [12] | ΔTm [13] | Activity (Homo sapiens [14]) | Activity (Homo sapiens [15]) | ΔTm [16]
1 | Cn1c(Cl)c(/C=N/NC(=N)N)c2cc3c(/C=N/NC(=N)N)c(Cl)n(C)c3cc21 | > 20 °C | > 20 °C | inactive | inactive | inactive | inactive | inactive | inactive | inactive | > 15 °C | > 15 °C | 3 °C | 1.3 °C | Active | Active | 
2 | Cn1c(Cl)c(/C=N/NC(=N)N)c2ccc(/C=N/NC(=N)N)cc21 | > 20 °C | > 20 °C | inactive | inactive | inactive | inactive | inactive | inactive | inactive | > 15 °C | > 20 °C | 6 °C | 5.8 °C | Active | Active | 
3 | C(=N\Nc1ccccn1)/c1c(-c2ccccc2)nc2n1ccc1nc(-c3ccccc3)c(/C=N/Nc3ccccn3)n12 | 1.3 °C | -0.2 °C | inactive | inactive | inactive | inactive | inactive | inactive | inactive | 0.4 °C | 0 °C | -1 °C | -1.6 °C | inactive |  | 0.9 °C

Continued, values first:

Row | ΔTm [1] | ΔTm [2] | Activity [3] | Activity [4] | Activity [5] | Activity [6] | Activity [7] | Activity [8] | Activity [9] | ΔTm [10] | ΔTm [11] | ΔTm [12] | ΔTm [13] | Activity (Homo sapiens [14]) | Activity (Homo sapiens [15]) | ΔTm [16] | SMILES
4 | > 20 °C | > 20 °C | inactive | inactive | inactive | inactive | inactive | inactive | inactive | > 15 °C | > 15 °C | 5.6 °C | 5.1 °C | Active | Active |  | N=C(N)N/N=C/c1ccc2c(/C=N/NC(=N)N)c(Cl)n(-c3ccccc3)c2c1
5 | 4 °C | 1.6 °C | inactive | inactive | inactive | inactive | inactive | inactive | inactive | 1.5 °C | 2 °C | -2.5 °C | -2 °C | inactive |  | -0.7 °C | CN1C(=C2\C(=N\Nc3ccccn3)c3ccccc3N2C)/C(=N/Nc2ccccn2)c2ccccc21
6 | 7.7 °C | 11 °C | inactive | inactive | inactive | inactive | inactive | inactive | inactive | 0.9 °C | 8.2 °C | -0.5 °C | 0.2 °C | inactive |  | -0.8 °C | CN1C(=C2\C(=N\NC(=N)N)c3ccccc3N2C)/C(=N/NC(=N)N)c2ccccc21
